Measurements published in publication PMC8122083 (ACS infectious diseases, 2021).
In brackets after ≈: the same amount, converted by molar mass. Read-outs that look alike come from different tables or passages of the source.

Legend:
[1] = test system: H. pylori SS1; test: H. pylori IC50 dose response; assay type: cell-based; conditions: for IC50: Helicobacter pylori; for fold greater potency than compound 1: H. pylori SS1; for fold increase in potency: SS1 (stated for both strains), lead compounds relative to hits
[2] = test system: H. pylori ATCC 43504; test: H. pylori IC50 dose response; assay type: cell-based; conditions: for IC50: Helicobacter pylori; for fold increase in potency: ATCC 43504 (stated for both strains), lead compounds relative to hits
[3] = Cytotoxicity assay; assay type: cell-based; conditions: human, FaDu cells
Method in brief: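 FaDu cells, maintained per ATCC protocols, were seeded in EMEM with 10% FBS at 3 x 10^5 cells/ml and grown 24 h at 37°C, 5% CO2. Medium was replaced with two-fold serial dilutions of test compound in fresh medium for 72 h, then with FBS-free EMEM plus resazurin (final 0.15 mM) for 3-5 h. Fluorescence read at ex 540/em 590 nm. IC50 fitted from percent inhibition versus growth controls, converted to pIC50, and reported as mean ± S.E.M.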

[4] = test system: H. pylori; test: H. pylori murine infection model; assay type: in vivo, mouse; conditions: compared to metronidazole control
[5] = Mouse pharmacokinetics; assay type: in vivo, mice
[6] = test system: H. pylori SS1; test: ex vivo H. pylori infection model; parameters: species or system mouse; conditions: 0.6 μg/mL (1.6μM), 24 hours
[7] = test system: panel of representative Gram-negative and Gram-positive species, including commensals; test: MIC against panel of representative Gram-negative and Gram-positive species; assay type: cell-based
[8] = Solubility; assay type: physicochemical
[9] = test system: H. pylori HM-274 resistant isolates; test: MIC of spontaneous resistant mutants of H. pylori HM-274; assay type: cell-based; conditions: two spontaneous mutants selected at twice the MIC of 28
[10] = SS1, read-out: H. pylori SS1 pIC50 (converted)
[11] = ATCC43504, read-out: H. pylori ATCC 43504 pIC50 (converted)

CN(CCCO)c1ncnc2sc(-c3ccccc3)cc12 [Compound 8, 3-(methyl(6-phenylthieno[2,3-d]pyrimidin-4-yl)amino)propan-1-ol]
IC50 [1, 10]: 6.31 µM
IC50 [2, 11]: 15.8 µM
IC50 at 72 h [3]: 100 µM

OCCNc1ncnc2sc(-c3ccccc3)cc12 [Compound 9, 2-((6-phenylthieno[2,3-d]pyrimidin-4-yl)amino)ethan-1-ol]
IC50 [1, 10]: 2 µM
IC50 [2, 11]: 5.01 µM
IC50 at 72 h [3]: 100 µM

CC(CO)Nc1ncnc2sc(-c3ccccc3)cc12 (centres unmarked) [Compound 10, 2-((6-phenylthieno[2,3-d]pyrimidin-4-yl)amino)propan-1-ol]
fold greater potency than compound 1 [1]: 20 fold
IC50 [1, 10]: 0.0794 µM
fold increase in potency over compound 1 ([2]; ATCC43504): 37 fold
IC50 [2, 11]: 0.0398 µM
IC50 at 72 h [3]: 100 µM

CC(O)CNc1ncnc2sc(-c3ccccc3)cc12 (centres unmarked) [Compound 11, 1-((6-phenylthieno[2,3-d]pyrimidin-4-yl)amino)propan-2-ol]
fold greater potency than compound 1 [1]: 4 fold
IC50 [1, 10]: 0.398 µM
fold increase in potency over compound 1 ([2]; ATCC43504): less than 2 fold
IC50 [2, 11]: 1 µM
IC50 at 72 h [3]: 63.1 µM

C[C@@H](CO)Nc1ncnc2sc(-c3ccccc3)cc12 [Compound 12, (S)-2-((6-phenylthieno[2,3-d]pyrimidin-4-yl)amino)propan-1-ol]
IC50 [1, 10]: 2.51 µM
IC50 [2, 11]: 5.01 µM
IC50 at 72 h [3]: 251 µM

C[C@H](CO)Nc1ncnc2sc(-c3ccccc3)cc12 [Compound 13, (R)-2-((6-phenylthieno[2,3-d]pyrimidin-4-yl)amino)propan-1-ol]
fold greater potency than compound 1 [1]: 56 fold
IC50 [1, 10]: 0.0316 µM
IC50 [2, 11]: 0.158 µM
IC50 at 72 h [3]: 31.6 µM

COCC(C)Nc1ncnc2sc(-c3ccccc3)cc12 (centres unmarked) [Compound 14, N-(1-methoxypropan-2-yl)-6-phenylthieno[2,3-d]pyrimidin-4-amine]
IC50 [1, 10]: 0.398 µM
fold less potent than compound 10 ([2]; ATCC43504): 29 fold
IC50 [2, 11]: 1.26 µM
IC50 at 72 h [3]: 31.6 µM

OCCCCNc1ncnc2sc(-c3ccccc3)cc12 [Compound 15, 4-((6-phenylthieno[2,3-d]pyrimidin-4-yl)amino)butan-1-ol]
IC50 [1, 10]: 0.316 µM
IC50 [2, 11]: 1.58 µM
IC50 at 72 h [3]: 126 µM

CCC(CO)Nc1ncnc2sc(-c3ccccc3)cc12 (centres unmarked) [Compound 16, 2-((6-phenylthieno[2,3-d]pyrimidin-4-yl)amino)butan-1-ol]
IC50 [1, 10]: 0.02 µM
IC50 [2, 11]: 0.1 µM
IC50 at 72 h [3]: 39.8 µM

CCC(O)CNc1ncnc2sc(-c3ccccc3)cc12 (centres unmarked) [Compound 17, 1-((6-phenylthieno[2,3-d]pyrimidin-4-yl)amino)butan-2-ol]
IC50 [1, 10]: 0.251 µM
IC50 [2, 11]: 0.794 µM
IC50 at 72 h [3]: 39.8 µM

CC(C)C(CO)Nc1ncnc2sc(-c3ccccc3)cc12 (centres unmarked) [Compound 18, 3-methyl-2-((6-phenylthieno[2,3-d]pyrimidin-4-yl)amino)butan-1-ol]
IC50 [1, 10]: 0.794 µM
IC50 [2, 11]: 3.16 µM
IC50 at 72 h [3]: 50.1 µM

COc1ccc(CCNc2ncnc3sc(-c4ccccc4)cc23)cc1OC [Compound 19, N-(3,4-dimethoxyphenethyl)-6-phenylthieno[2,3-d]pyrimidin-4-amine]
IC50 [1, 10]: 0.0398 µM
fold improved potency over compound 2 ([2]; ATCC43504): 11 fold
IC50 ([2]; ATCC43504): 0.16 µM
IC50 [2, 11]: 0.158 µM
IC50 at 72 h [3]: 126 µM

Cc1ccc(CCNc2ncnc3sc(-c4ccccc4)cc23)cc1C [Compound 20, N-(3,4-dimethylphenethyl)-6-phenylthieno[2,3-d]pyrimidin-4-amine]
IC50 [1, 10]: 0.501 µM
IC50 [2, 11]: 0.0794 µM
IC50 at 72 h [3]: < 15.8 µM

c1ccc(-c2cc3c(NCCc4ccncc4)ncnc3s2)cc1 [Compound 21, 6-phenyl-N-(2-(pyridin-4-yl)ethyl)thieno[2,3-d]pyrimidin-4-amine]
IC50 [1, 10]: 1.26 µM
IC50 [2, 11]: 2.51 µM
IC50 at 72 h [3]: 126 µM

c1ccc(-c2cc3c(NCCc4cccnc4)ncnc3s2)cc1 [Compound 22, 6-phenyl-N-(2-(pyridin-3-yl)ethyl)thieno[2,3-d]pyrimidin-4-amine]
IC50 [1, 10]: 3.16 µM
IC50 [2, 11]: 6.31 µM
IC50 at 72 h [3]: 100 µM

COc1cccc(CNc2ncnc3sc(-c4ccccc4)cc23)c1OC [Compound 23, N-(2,3-dimethoxybenzyl)-6-phenylthieno[2,3-d]pyrimidin-4-amine]
IC50 [1, 10]: 0.501 µM
IC50 [2, 11]: 1.58 µM
IC50 at 72 h [3]: 25.1 µM

COc1ccc(CC(CO)Nc2ncnc3sc(-c4ccccc4)cc23)cc1 (centres unmarked) [Compound 24, 3-(4-methoxyphenyl)-2-((6-phenylthieno[2,3-d]pyrimidin-4-yl)amino)propan-1-ol]
IC50 [1, 10]: 0.251 µM
IC50 [2, 11]: 0.126 µM
IC50 at 72 h [3]: 15.8 µM

COc1ccc(C(CO)Nc2ncnc3sc(-c4ccccc4)cc23)cc1 (centres unmarked) [Compound 25, 2-(4-methoxyphenyl)-2-((6-phenylthieno[2,3-d]pyrimidin-4-yl)amino)ethan-1-ol]
efficacy in H. pylori murine infection model ([4]; 25 mg/kg (IP)): did not show efficacy
efficacy in H. pylori murine infection model ([4]; 50 mg/kg (IP)): did not show efficacy
efficacy in H. pylori murine infection model ([4]; 50 mg/kg (PO)): did not show efficacy
IC50 [1, 10]: 0.02 µM
fold increase in potency [1]: > 69 fold
exposure upon oral dosing ([5]; mice, oral (PO), compared with IP): lower exposure
AUC ([5]; mouse, plasma, ip, 50 mg/kg): 31900 ng·h/mL
fold increase in potency [2]: > 69 fold
IC50 ([2]; ATCC43504): 0.021 µM
IC50 [2, 11]: 0.02 µM
effectiveness in ex vivo model [6]: highly effective
samples with colony counts below the limit of detection ([6]; 10 samples): 6 of the 10
MIC [7]: ≥ 16 µg/mL
solubility [8]: 1 µM (≈ 0.377 µg/mL)
IC50 at 72 h [3]: 398 µM

COc1ccc([C@H](CO)Nc2ncnc3sc(-c4ccccc4)cc23)cc1 [Compound 26, (R)-2-(4-methoxyphenyl)-2-((6-phenylthieno[2,3-d]pyrimidin-4-yl)amino)ethan-1-ol]
IC50 ([1]; SS1): 0.0068 µM
IC50 [1, 10]: 0.00631 µM
fold increase in potency [1]: > 69 fold
fold increase in potency [2]: > 69 fold
IC50 ([2]; ATCC43504): 0.01 µM
IC50 [2, 11]: 0.01 µM
MIC [7]: ≥ 16 µg/mL
IC50 at 72 h [3]: 15.8 µM

COc1ccc([C@@H](CO)Nc2ncnc3sc(-c4ccccc4)cc23)cc1 [Compound 27, (S)-2-(4-methoxyphenyl)-2-((6-phenylthieno[2,3-d]pyrimidin-4-yl)amino)ethan-1-ol]
IC50 ([1]; SS1): 0.11 µM
IC50 [1, 10]: 0.1 µM
IC50 ([2]; ATCC43504): 0.053 µM
IC50 [2, 11]: 0.0501 µM
IC50 at 72 h [3]: 50.1 µM

OC[C@H](Nc1ncnc2sc(-c3ccccc3)cc12)c1ccccc1 [Compound 28, (R)-2-phenyl-2-((6-phenylthieno[2,3-d]pyrimidin-4-yl)amino)ethan-1-ol]
MIC of resistant isolates relative to wildtype [9]: 8 fold
IC50 [1, 10]: 0.01 µM
IC50 ([2]; ATCC43504): 0.023 µM
IC50 [2, 11]: 0.0251 µM
MIC [7]: ≥ 16 µg/mL
IC50 at 72 h [3]: < 20 µM

COc1ccc([C@H](CO)Nc2ncnc3sc(-c4ccccc4)cc23)c(F)c1 [Compound 29, (R)-2-(2-fluoro-4-methoxyphenyl)-2-((6-phenylthieno[2,3-d]pyrimidin-4-yl)amino)ethan-1-ol]
IC50 [1, 10]: 0.0126 µM
IC50 [2, 11]: 0.02 µM
MIC [7]: ≥ 16 µg/mL
IC50 at 72 h [3]: 31.6 µM

COc1ccc([C@H](CO)Nc2ncnc3sc(-c4ccccc4)cc23)cc1F [Compound 30, (R)-2-(3-fluoro-4-methoxyphenyl)-2-((6-phenylthieno[2,3-d]pyrimidin-4-yl)amino)ethan-1-ol]
IC50 [1, 10]: 0.0126 µM
IC50 [2, 11]: 0.0158 µM
MIC [7]: ≥ 16 µg/mL
IC50 at 72 h [3]: 31.6 µM

COc1ccc([C@H](CN)Nc2ncnc3sc(-c4ccccc4)cc23)cc1F [Compound 31, (R)-1-(3-fluoro-4-methoxyphenyl)-N^1-(6-phenylthieno[2,3-d]pyrimidin-4-yl)ethane-1,2-diamine]
IC50 [1, 10]: 1 µM
fold increase in H. pylori IC50 on substituting hydroxyl for primary amine ([1]; SS1, relative to 30): > 79 fold
fold increase in H. pylori IC50 on substituting hydroxyl for primary amine ([2]; ATCC 43504, relative to 30): > 79 fold
IC50 [2, 11]: 3.16 µM
MIC [7]: ≥ 16 µg/mL
IC50 at 72 h [3]: 50.1 µM

Cc1sc2ncnc(N[C@@H](CO)c3ccccc3)c2c1C [Compound 37, (R)-2-((5,6-dimethylthieno[2,3-d]pyrimidin-4-yl)amino)-2-phenylethan-1-ol]
IC50 [1, 10]: 0.631 µM
IC50 [2, 11]: 6.31 µM
IC50 at 72 h [3]: < 20 µM

Cc1c(-c2ccccc2)sc2ncnc(N[C@@H](CO)c3ccccc3)c12 [Compound 38, (R)-2-((5-methyl-6-phenylthieno[2,3-d]pyrimidin-4-yl)amino)-2-phenylethan-1-ol]
IC50 [1, 10]: 0.0501 µM
IC50 [2, 11]: 0.316 µM
IC50 at 72 h [3]: 20 µM

Cc1sc2ncnc(N[C@@H](CO)c3ccccc3)c2c1-c1ccccc1 [Compound 39, (R)-2-((6-methyl-5-phenylthieno[2,3-d]pyrimidin-4-yl)amino)-2-phenylethan-1-ol]
IC50 [1, 10]: 7.94 µM
IC50 [2, 11]: 15.8 µM
IC50 at 72 h [3]: 126 µM

OC[C@H](Nc1ncnc2scc(-c3ccccc3)c12)c1ccccc1 [Compound 40, (R)-2-phenyl-2-((5-phenylthieno[2,3-d]pyrimidin-4-yl)amino)ethan-1-ol]
IC50 [1, 10]: 0.501 µM
IC50 [2, 11]: 3.98 µM
IC50 at 72 h [3]: 31.6 µM
